A selection: hits, their analogues and other compounds. The true share with any hit is near 2.3%.
TRPC6 act: activates the mouse TRPC6 cation channel. Q61143. HEK293-TRPC6 membrane potential dye fluorescence; stronger effect = higher value. B-score at 10 µM. 310,000 compounds, 0.13% hits;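 active = B-score of the integrated fluorescence ratio above library mean plus 3 SD, and starting fluorescence ratio within library mean plus 5 SD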;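 note: higher score means more depolarization so channel activation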
Target sequence (Q61143 whole entry, looked up): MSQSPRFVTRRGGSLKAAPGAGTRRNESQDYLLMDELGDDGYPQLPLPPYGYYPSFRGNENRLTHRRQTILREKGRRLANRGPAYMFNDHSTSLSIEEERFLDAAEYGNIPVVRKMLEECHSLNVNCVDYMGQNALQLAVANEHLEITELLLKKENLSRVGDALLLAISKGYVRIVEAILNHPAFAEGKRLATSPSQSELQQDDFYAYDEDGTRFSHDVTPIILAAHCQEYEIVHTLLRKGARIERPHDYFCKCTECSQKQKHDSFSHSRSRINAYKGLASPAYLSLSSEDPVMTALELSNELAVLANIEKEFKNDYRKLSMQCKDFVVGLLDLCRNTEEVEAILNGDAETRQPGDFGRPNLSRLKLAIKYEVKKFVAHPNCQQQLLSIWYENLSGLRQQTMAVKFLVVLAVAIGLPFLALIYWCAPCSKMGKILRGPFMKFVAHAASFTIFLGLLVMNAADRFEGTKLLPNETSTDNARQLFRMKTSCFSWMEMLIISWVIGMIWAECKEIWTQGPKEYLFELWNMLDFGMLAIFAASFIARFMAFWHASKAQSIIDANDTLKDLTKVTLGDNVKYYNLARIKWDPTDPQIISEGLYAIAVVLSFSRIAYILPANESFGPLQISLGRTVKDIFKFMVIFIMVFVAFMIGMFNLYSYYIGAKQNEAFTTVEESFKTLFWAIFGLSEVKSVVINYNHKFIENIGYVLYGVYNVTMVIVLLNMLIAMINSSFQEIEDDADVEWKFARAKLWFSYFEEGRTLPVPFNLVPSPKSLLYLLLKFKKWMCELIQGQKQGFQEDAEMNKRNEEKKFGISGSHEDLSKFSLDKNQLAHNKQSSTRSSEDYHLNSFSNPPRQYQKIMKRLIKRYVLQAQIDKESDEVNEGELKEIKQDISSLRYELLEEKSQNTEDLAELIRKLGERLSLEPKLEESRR
TRPC4 block: inhibitors of mouse TRPC4 channel; Q9QUQ5; 300,000 compounds, 0.39% hits; AID 2247; B-score at 10 µM; HEK293 TRPC4beta/mu-opioid, DAMGO-evoked Fluo4 calcium flux; stronger effect = lower value;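 active = B-score over 3 SD under the library average, no early fluorescence shift, positive overall ratio signal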
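Signal: kinetic Fluo4 fluorescence imaging of calcium influx. Material: stable TRPC4beta/mu-opioid receptor HEK293 cells. Probe or stimulus: DAMGO in two steps, submaximal then maximal.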
TRPC4 PAM: allosterically enhances the mouse TRPC4 cation channel | Q9QUQ5 | HEK293 TRPC4beta/mu-opioid, DAMGO EC20, Fluo-4 Ca2+ flux; stronger effect = higher value | B-score at 10 µM | 310,000 compounds, 0.42% hits | AID 2227;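 active = B-score of calcium response area above 5 SD of library B-scores, with initial fluorescence ratio within 5 SD of library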;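 note: B-score of integrated fluorescence ratio over time as area under calcium response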
TRPC6 inhibitor: inhibitors of mouse TRPC6 channel; HEK293-TRPC6, membrane potential dye, ACh-evoked depolarization; stronger effect = lower value; B-score at 10 µM; 310,000 compounds, 1.1% hits;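 active = B-score under library mean minus 3 SD, initial fluorescence not abnormally high, positive integrated signal ratio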;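 note: B-score derived from integrated fluorescence ratio over the kinetic read; more negative B-score means stronger inhibition of depolarization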
TRPC4 agonist: opens the mouse TRPC4 cation channel; Q9QUQ5; HEK293 TRPC4beta/mu-opioid, Fluo4 calcium fluorescence; stronger effect = higher value; B-score at 10 µM; 310,000 compounds, 0.49% hits;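 active = B-score above 5 SD of library B-scores, and initial fluorescence ratio not above library mean plus 5 SD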;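 note: positive B-score marks a calcium rise read as TRPC4 activation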
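System – HEK293 cells stably co-expressing mouse TRPC4beta and mu-opioid receptor · Signal – Fluo4 calcium-sensitive dye fluorescence, kinetic, 1 Hz baseline · Benchmarks – buffer (low) and maximal DAMGO (high) · Read-out – B score of integrated fluorescence ratio per well · Incubation – dye loading 45 min room temperature, 110 s kinetic read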
Starred values were filed as active, the others as inactive; i = inactive.

SMILES | TRPC6 act | TRPC4 block | TRPC4 PAM | TRPC6 inhibitor | TRPC4 agonist
COc1ccc(C(CNC(=O)Cc2ccc3ccccc3c2)N(C)C)cc1 (stereo unspecified) | i | -6* | i | i | 135*
CC(C)(C)N=C1NN=C(c2cc3ccccc3o2)CS1 | i | i | 11* | i | i
Cc1cccc(CC(Cc2nc3ccccc3[nH]2)c2nc3ccccc3[nH]2)c1 (stereo unspecified) | i | i | i | i | i
O=C(CN(Cc1ccccc1F)C(=O)Cn1nnc(-c2cccs2)n1)NCC1CCCO1 (stereo unspecified) | i | i | i | i | i
CC(C)(C(N)=O)N1CCN(c2ncc(C(F)(F)F)cc2Cl)CC1 | i | i | i | i | 61*
CC(C)N(CC(N)=O)C(=O)Cc1coc2cc3c(cc12)CCC3 | i | i | 13* | i | i
CCCNS(=O)(=O)c1cc(Br)cc2c1N(C(=O)CC)CC2 | i | i | i | i | i
Cn1c(=O)c2c(nc(CN3CCN(C(c4ccccc4)c4ccccc4)CC3)n2CCCO)n(C)c1=O | i | i | 13* | i | i
CSc1ccc(S(=O)(=O)NCC(=O)OCC(=O)N(C)Cc2ccccc2)cc1[N+](=O)[O-] | i | i | 17* | i | i
CCOC(=O)C1(Cc2ccccc2)CCN(Cc2cccc3nccnc23)CC1 | i | i | i | i | i
CCOc1cc(Br)ccc1S(=O)(=O)N1CC(C)OC(C)C1 (stereo unspecified) | i | i | i | i | 43*
CC1(C)Cc2nc3oc4c(=O)n(CC(=O)Nc5ccccc5)cnc4c3cc2CO1 | i | -6* | i | i | i
Cc1c(O)c(CN2CCCCC2)cc2c1oc(=O)c1ccccc12 | i | i | i | i | i
O=[N+]([O-])c1ccc(S(=O)(=O)NCCCc2ccccc2)cc1 | i | i | 57* | i | i
OCc1cn(-c2ccccc2)nc1-c1ccc(Br)cc1 | i | i | i | i | i
O=C(COc1ccccc1F)N1CCN(S(=O)(=O)/C=C/c2ccccc2)CC1 | i | i | i | i | i
CNc1nc(-c2ccc3c(c2)CCN3C(=O)CC(C)(C)C)c(C)s1 | i | i | i | i | i
CN1CCCC(OC(=O)c2ccc(C#N)cc2)C1 (stereo unspecified) | i | i | i | i | i
CC(C)CNC(=O)C(=O)NCC1OCCN1S(=O)(=O)c1cccs1 (stereo unspecified) | i | i | i | i | i
COc1ccc(C(CNC(=O)/C=C/c2c(Cl)nc3ccccn23)N(C)C)cc1 (stereo unspecified) | i | i | i | i | 249*
CC(=O)Nc1cccc(C(=O)N/N=C/c2ccc(F)cc2)c1 | i | i | i | i | i
O=C1c2ccccc2S(=O)(=O)c2cc(C(=O)N3CCC(N4CCCC4)CC3)ccc21 | i | i | i | i | i
CN1CCN(c2nc(-c3cccnc3)nc3scc(-c4ccccc4)c23)CC1 | i | -7* | i | i | 64*
CCCCN(C(=O)c1cccc2c(=O)c(C)c(-c3ccccc3)oc12)c1ccccc1 | i | i | 32* | i | i
CCCOP(=O)(c1ccc(N(C)C)cc1)C(O)c1ccc(Cl)cc1Cl (stereo unspecified) | i | i | 10* | i | i
CCOc1ccc(Nc2nc(N)c3ccccc3n2)cc1 | i | i | i | i | i
N#Cc1cccc2c1-c1ccccc1/C2=N/NC(N)=S | i | i | i | i | i
Cc1cc(NS(=O)(=O)c2ccc(NC(=O)COc3ccc(Cl)c(C)c3)cc2)no1 | i | -6* | i | i | i
CCCc1n[nH]c2c1/C(=N\O)CCC2 | i | i | i | i | i
CCN1CCCC1CNC(=O)c1cc2c(OC)cccc2[nH]1 (stereo unspecified) | i | i | i | i | 154*
